Assay outcomes as filed in PubChem.
Mdm2 MdmX PPI: human Mdm2/MdmX binding inhibition; SaOS-2 split-luciferase Mdm2/MdmX complementation, luminescence; actives 3% (n = 330,000); inhibition, % at 8 µM;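 active = inhibition of at least 50% at 8 µM in the primary screen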
B2AR ag: activates human beta-2 adrenergic receptor causing internalization; actives 0.43% (n = 340,000); response, % (test concentration not listed); P07550; Am2.2-beta2AR cells, FAP receptor internalization, flow cytometry;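 active = response above a set limit, near 3 SD of response in nonfluorescent compounds, cut at about 42% in these data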
Target sequence (P07550 whole entry, looked up): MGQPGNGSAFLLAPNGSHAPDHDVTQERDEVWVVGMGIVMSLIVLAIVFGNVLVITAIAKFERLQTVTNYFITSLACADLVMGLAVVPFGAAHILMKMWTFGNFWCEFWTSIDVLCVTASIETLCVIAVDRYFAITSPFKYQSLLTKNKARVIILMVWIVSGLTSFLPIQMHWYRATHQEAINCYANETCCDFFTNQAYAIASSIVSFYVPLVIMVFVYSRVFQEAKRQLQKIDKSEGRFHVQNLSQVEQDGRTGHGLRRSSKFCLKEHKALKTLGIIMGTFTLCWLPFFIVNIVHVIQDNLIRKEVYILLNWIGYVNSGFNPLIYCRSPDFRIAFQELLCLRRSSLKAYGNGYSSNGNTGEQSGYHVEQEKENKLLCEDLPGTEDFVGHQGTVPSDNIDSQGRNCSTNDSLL
MDM2 E3 inh: inhibitors of human Mdm2 E3 ubiquitin ligase | Q00987 | cell-based MDM2 ubiquitination luciferase reporter, 2 h; 0 = plate control, 100 = twice control, blank-subtracted | signal enhancement, % at 5 µM | actives 0.11% (n = 210,000);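 active = signal enhancement of 30% or more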;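 note: luminescence tracks abundance of the self-degrading MDM2-luciferase fusion protein; higher signal means inhibition of MDM2 E3 ligase activity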
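Assay system: stable mammalian line carrying autodegrading MDM2–luciferase fusion reporter; Input: 2000 cells in each well; Compound dosing: single-point 5 µM; Schedule: 2 h compound exposure at 37 °C; Signal: SteadyLite luciferase luminescence after 15 min room-temperature reagent incubation; Evaluation: % luminescence enhancement versus blank-corrected plate control mean; Benchmarks: plate controls and plate blanks.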
UPR CHOP act: activators of apoptotic arm of unfolded protein response (CHOP); AID 449763; actives 0.34% (n = 330,000); CHO-CHOP luciferase reporter, UPR activation, luminescence; percent of tunicamycin response over DMSO baseline; activation, % at 10 µM;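 active = at 10 µM dose, activation of 40% or more, normalized to positive control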;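 note: 100% = tunicamycin at 10 µg/mL and 0% = DMSO alone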
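System: CHO-CHOP luciferase reporter cell line | Buffer or medium: F12 medium containing 10% fetal bovine serum | Doses: One dose, 10 µM in 0.5% DMSO | Times: 6 h compound exposure at 37 °C after overnight seeding | Signal: Luciferase luminescence | Read-out: % activation vs tunicamycin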
Dynein transport: blocks dynein driven cargo transport along microtubules; z-score, hits read low; actives 0.47% (n = 220,000); 3617.4 mouse cells, GR-EGFP nuclear translocation imaging; test concentration mostly 20 µM; stimulated with dexamethasone, 1 µM; stronger effect = lower value; AID 1381;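 active = plate z-score of nuclear minus cytoplasmic receptor signal below a set negative limit, without overly bright fluorescence or cell loss, cut at about -3.5 in these data, passing the limit was not always enough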;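 note: z-score of nuclear minus cytoplasmic ring GR-EGFP intensity difference per well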
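Buffer or medium: tetracycline-free induction medium containing charcoal-stripped FBS / Reagent: dexamethasone agonist, 1.0 µM final, for 30 min / Technique: automated 10x imaging of fixed Hoechst-stained cells / Times: induction 48 h, compound 1 h, agonist 30 min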
UPR XBP1 act: activators of adaptive arm of unfolded protein response (XBP1). CHO-XBP1 luciferase reporter, IRE1-XBP1 UPR activation, luminescence; percent of tunicamycin response, DMSO as zero. activation, % at 20 µM. actives 0.33% (n = 330,000). AID 463104;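 active = versus positive control, 20 µM dose yields 30% or more activation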;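 note: 100% = tunicamycin at 10 µg/mL and 0% = DMSO only wells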
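Material: CHO-XBP1 cells stably carrying IRE1-XBP1-driven luciferase reporter / Amount: 1000 cells per well / Compound: 20 µM, 1% DMSO / Times: 6 h treatment, 37 °C / Detection: luciferase luminescence / Measure: % activation of reporter signal versus tunicamycin and DMSO controls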
Mdm2-MdmX conf: confirmation of human Mdm2/MdmX interaction inhibitors; inhibition, % at 8 µM; actives 55% (n = 10,000); shares compounds with Mdm2 MdmX PPI; Mdm2-MdmX binding, luminescent assay; in the data active = inhibition above about 40%
FLuc counter: full-length luciferase inhibition in Mdm2/MdmX counter-screen. shares compounds with Mdm2 MdmX PPI. SaOS-2 full-length luciferase counterscreen, luminescence. actives 77% (n = 6,200). inhibition, % at 8 µM;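 active = mean inhibition at 8 µM reaching about 37%, which flags the compound as non-specific, limit read from the data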;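 note: p53-null SaOS-2 cells with luciferase driven by a doxycycline-inducible promoter; compound on cells about two nights before reading with doxycycline added after day one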
* = called active by the depositor; i = inactive; x = no result given. Shown are actives, neighbours in structure and some others; about 3.7% of the full set was active somewhere.

SMILES	Mdm2 MdmX PPI	B2AR ag	MDM2 E3 inh	UPR CHOP act	Dynein transport	UPR XBP1 act	Mdm2-MdmX conf	FLuc counter
CCOc1ccc(C(=O)NCC2CCCN2S(=O)(=O)c2cccs2)cc1 (stereo unspecified)	29	2	x	-2	x	-1	x	x
Cc1ccc(S(=O)(=O)N2CCCC2C(=O)NCCc2ccccc2)cc1 (stereo unspecified)	12	-3	-3	-1	1.2	-3	x	x
Cc1ccc(S(=O)(=O)N2CCCCC2)cc1NC(=O)Cn1ncc(Cl)c(Cl)c1=O	97*	41	x	0	x	-8	99*	55*
O=C(Nc1ccc2c(c1)CCCN2C(=O)c1cccs1)c1ccccc1	20	10	x	2	x	-5	x	x
Cc1ccc(NC(=O)c2cc(S(=O)(=O)N3CCc4ccccc43)cn2C)cc1C	55*	5	x	1	x	-4	22	x
Oc1ccc(Cl)cc1-c1cc(-c2cccc(Br)c2)n[nH]1	62*	9	-17	2	-0.26	6	33	x
COc1ccc(N2CC(C(=O)N3CCCC(C)C3)CC2=O)cc1 (stereo unspecified)	13	-2	x	1	x	0	x	x
Cc1c(CN(C)C)c2c(n1Cc1ccccc1)C(=O)c1ccc(Br)cc1-2	77*	26	-9	2	0.73	3	61*	30
CCC(=O)NCc1cc(-c2nn(C)c(=O)c3ccccc23)ccc1C	26	9	-10	1	-0.96	2	x	x
COc1ccc(C2CC(c3ccccc3F)=NN2c2ccc(S(N)(=O)=O)cc2)cc1 (stereo unspecified)	34	-6	x	5	x	8	x	x
COc1ccc(C)cc1CN(C)c1ccc(S(=O)(=O)N2CCN(C)CC2)cn1	11	0	x	0	x	-1	x	x
O=C(NC(Cc1c[nH]c2ccccc12)C(=O)Nc1ccc(F)cc1)c1cccs1 (stereo unspecified)	86*	-4	0	-1	0.41	-2	71*	70*
CC(C)OC(=O)c1c2nc3ccccc3nc2n2c1[nH]c(=O)c1ccccc12	60*	x	4	11	0.86	-4	33	48*
COc1cc2c(cc1OC)C(C)N(C(=O)Nc1cc(C)cc(C)c1)CC2 (stereo unspecified)	45	11	x	-2	x	-1	x	x
C=CC[C@@H](CC(=O)N[C@H](CO)Cc1ccccc1)C(=O)NC[C@H](OC(=O)[C@@H](CC=C)Cc1ccc(F)cc1)c1ccccc1	59*	-2	x	17	x	0	55*	62*
COc1ccc([C@H]2CC(=O)C=C(c3ccc4ncccc4c3)C2)cc1	19	-13	x	1	x	0	x	x
O=C(Cn1nnc(-c2ccccc2NC(=O)c2ccco2)n1)Nc1ccccc1	76*	-8	-3	1	0.48	2	41*	64*
O=C(Nc1ccc([N+](=O)[O-])cc1)/C(=C/c1cccc([N+](=O)[O-])c1)NC(=O)C1CCCCC1	27	0	-26	1	-0.69	-2	x	x
COc1ccc(C2=NN(C(=O)c3ccco3)C(c3ccco3)C2)cc1OC (stereo unspecified)	23	3	x	6	x	13	x	x
Cc1c(C(=O)N(C)Cc2nc3ccccc3c(=O)[nH]2)oc2ccccc12	41	-7	x	-1	x	-4	x	x
CCCOc1ccc(/C=N/Nc2cccc([N+](=O)[O-])c2)c(O)c1	77*	7	-3	5	-0.24	4	-13	x
CCOC(=O)c1c(NC(=S)Nc2ccccc2)sc2c1CCCCC2	-10	7	-5	1	0.25	-5	x	x
Cc1cccc(NC(=O)Nc2cccc(C#N)c2)n1	12	-9	-31	6	-0.16	1	x	x
CCOc1ccccc1C(=O)NC(C(=O)N(C)c1c(N)n(Cc2ccccc2)c(=O)[nH]c1=O)C(C)C (stereo unspecified)	x	2	x	x	x	x	x	x
CSc1cccc(NC(=O)CN2C(=O)c3ccccc3S2(=O)=O)c1	53*	2	-14	-1	0.0043	-6	44*	77*
SMILES	Mdm2 MdmX PPI	B2AR ag	MDM2 E3 inh	UPR CHOP act	Dynein transport	UPR XBP1 act	Mdm2-MdmX conf	FLuc counter
O=C(Nc1nc2ccccc2n1CCN1CCOCC1)c1cn(-c2ccccc2)nc1-c1ccccc1	51*	32	-19	-2	0.75	-1	22	x
Nc1c(C(=O)c2ccccc2O)cnn1-c1ccc(S(=O)(=O)N2CCOCC2)cc1[N+](=O)[O-]	70*	x	-11	3	2.4	14	15	x
O=[N+]([O-])c1ccc(COc2ccccc2CN2CCCCC2)cc1	x	3	x	x	x	x	x	x
Cc1ccccc1C1C(C#N)=C2N=C(N)c3c(sc4c3CCCCC4)N2C2=C1C(=O)CC(C)(C)C2 (stereo unspecified)	39	-23	-6	4	-0.61	7	x	x
O=C1C=C(c2ccc3ncccc3c2)C[C@@H](c2ccc(Cl)cc2)C1	54*	7	x	0	x	0	46*	83*
OC(CNCC(c1ccc(Cl)cc1Cl)c1c[nH]c2ccccc12)c1ccccc1 (stereo unspecified)	97*	23	-32	9	1.9	5	80*	46*
COc1ccc(NC(=O)C2CCCN(S(C)(=O)=O)C2)cc1Cl (stereo unspecified)	-1	4	x	0	x	-1	x	x
O=[N+]([O-])c1ccc(NCc2ccccc2N2CCC(CO)CC2)nc1	-2	5	x	1	x	-1	x	x
COc1cc(C(=O)NCc2nnc(SCC(=O)Nc3cccc(C(F)(F)F)c3)o2)cc(OC)c1OC	9	-7	x	2	x	-8	x	x
O=C(O)c1ccccc1C(c1ccccc1)c1ccccc1O (stereo unspecified)	x	-8	x	x	x	x	x	x
CCCCn1c(N)c(N(CC(C)C)C(=O)c2cc3ccccc3cc2OC)c(=O)[nH]c1=O	x	-7	x	x	x	x	x	x
C/C(N=Nc1nc2ccccc2s1)=N\Nc1ccccc1O	56*	4	-19	1	-0.047	-2	58*	26
CCc1ccc(C(C)(O)C(CN2CCOCC2)c2ccccc2)cc1 (stereo unspecified)	-6	-5	x	1	x	1	x	x
O=C(c1cn(-c2ccccc2)nc1-c1cccs1)N1CCN(c2ccccc2)CC1	59*	-25	3	1	0.95	2	48*	64*
N#C/C(=C\c1ccc(Cl)c([N+](=O)[O-])c1)c1ccccn1	87*	-6	-1	1	-1.6	5	27	x
